Series [1] addresses T1, 5-hydroxytryptamine receptor 1B (Homo sapiens, UniProt P28222). Nature of the series: Displacement of specific [3H]5-HT binding to cloned human 5-hydroxytryptamine 1B receptor expressed in CHO cells. Format: cell-based. In a few lines:
(§1)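 Radioligand binding to human 5-HT1D and 5-HT1B receptors stably expressed in CHO cells. Radioligand was used at approximately its KD for each receptor. IC50 values are the logarithmic mean of 2–5 independent determinations, each run in duplicate. Maximum variance from the mean of log(IC50) was 4%. Selectivity is IC50(1B)/IC50(1D).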

Series [2] concerns the target T2, 5-hydroxytryptamine receptor 1D (Homo sapiens, UniProt P28221). Nature of the series: Displacement of specific [3H]5-HT binding to cloned human 5-hydroxytryptamine 1D receptor expressed in CHO cells. Format: cell-based. Summed up:
as §1

The target of series [3] is Serotonin 1 receptors; 5-HT1B & 5-HT1D (Homo sapiens) (UniProt P28222+P28221). Briefly: Selectivity towards 5-HT1D and to that of 5-HT1B in CHO cells. Format: cell-based. In a few lines: as §1
In series [4] the target is T1, 5-hydroxytryptamine receptor 1B. Nature of the series: Agonist-induced [35S]GTP-gamma-S, binding in CHO cells stably transfected with human 5-hydroxytryptamine 1B receptor. It counts as functional, cell-based. In a few lines:
(§2)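 [35S]GTPγS binding stimulated by agonist, measured in CHO cells stably transfected with the human 5-HT1D or 5-HT1B receptor. EC50 values are the logarithmic mean of 2–3 independent determinations. Maximum variance of individual log(EC50) values from the mean was 4%.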

Series [5] has the same target. Nature of the series: Efficacy was evaluated relative to human 5-HT1B receptor using [35S]GTP-gamma-S, as radioligand. Format: functional.
Series [6] can be described thus: pKa value by potentiometric method. It counts as physicochemical. Summed up: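 Potentiometric titration in MeOH–H2O cosolvent with ionic strength set by 0.15 M KCl. Three titrations at different water/cosolvent ratios gave psKa values. Aqueous pKa was obtained by Yasuda–Shedlovsky extrapolation to 100% water, plotting psKa + log[H2O] against 1/ε.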
Series [7] has as its system Rattus norvegicus. Briefly: Oral absorption study in rat plasma obtained from hepatic portal vein after 2 hours of administration of 3 mg/kg orally. Format: functional, organism-based. More on the design: dose 3 mg/kg. In a few lines: (§3)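 Male Sprague–Dawley rats, fasted overnight and with no surgery, received 3 mg/kg orally as a 0.6 mg/mL solution in PEG 400:5 mM HCl (25:75 v/v). Terminal blood was taken from the heart and hepatic portal vein under isoflurane at 0.5 and 2 h, three rats per time point. Plasma drug was measured by electrospray mass spectrometry. Values are mean ± SEM.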

The test system of series [8] is Rattus norvegicus. Briefly: Oral absorption study in rat plasma obtained from cardiac blood samples after 0.5 hours of administration of 3 mg/kg orally. Format: functional, organism-based. Details: dose 3 mg/kg. In a few lines:
as §3

Series [9] concerns Rattus norvegicus. Briefly: Oral absorption study in rat plasma obtained from cardiac blood samples after 2 hours of administration of 3 mg/kg orally. It counts as functional, organism-based. Details: dose 3 mg/kg. In a few lines: as §3
The subject of series [10] is Rattus norvegicus. Nature of the series: Oral absorption study in rat plasma obtained from hepatic portal vein after 0.5 hours of administration of 3 mg/kg orally. It counts as functional, organism-based. More on the design: dose 3 mg/kg. In a few lines:
as §3

For series [11], the target named is T2, 5-hydroxytryptamine receptor 1D. Nature of the series: Agonist-induced [35S]GTP-gamma-S, binding in CHO cells stably transfected with human 5-hydroxytryptamine 1D receptor. It counts as functional, cell-based. Summed up:
as §2

T2 sequence (P28221 whole entry): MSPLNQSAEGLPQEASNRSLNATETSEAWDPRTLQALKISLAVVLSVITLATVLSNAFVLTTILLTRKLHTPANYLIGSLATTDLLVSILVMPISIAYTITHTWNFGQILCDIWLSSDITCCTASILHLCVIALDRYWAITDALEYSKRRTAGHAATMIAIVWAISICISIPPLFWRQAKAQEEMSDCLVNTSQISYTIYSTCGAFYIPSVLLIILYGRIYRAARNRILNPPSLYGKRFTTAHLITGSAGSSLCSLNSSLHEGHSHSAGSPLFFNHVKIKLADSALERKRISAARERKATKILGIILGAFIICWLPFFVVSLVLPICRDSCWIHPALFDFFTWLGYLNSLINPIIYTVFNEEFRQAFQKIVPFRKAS
T1 sequence (P28222 whole entry): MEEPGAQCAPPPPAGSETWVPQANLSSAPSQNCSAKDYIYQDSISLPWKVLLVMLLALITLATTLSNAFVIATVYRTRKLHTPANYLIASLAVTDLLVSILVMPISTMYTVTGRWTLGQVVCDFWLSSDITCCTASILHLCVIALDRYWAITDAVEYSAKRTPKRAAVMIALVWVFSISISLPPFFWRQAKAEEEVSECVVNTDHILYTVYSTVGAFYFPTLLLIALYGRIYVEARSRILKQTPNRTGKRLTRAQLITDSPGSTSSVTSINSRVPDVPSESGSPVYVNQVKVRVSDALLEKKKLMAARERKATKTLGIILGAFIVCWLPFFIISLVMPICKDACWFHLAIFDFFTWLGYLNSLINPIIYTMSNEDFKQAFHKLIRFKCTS

As to `FC1(CCc2ccccc2)CCN(CCCc2c[nH]c3ccc(-n4cnnc4)cc23)CC1`, the concentration for half-maximal inhibition (IC50) is 49 nM in series [1] and 2 nM in series [2]. The Selectivity in [3] amounted to 25.

`FC(Cc1c[nH]c2ccc(-n3cnnc3)cc12)CN1CCC(OCc2ccccc2)CC1` (stereo unspecified): the half-maximal inhibitory concentration (IC50) in [1] stood at 3000 nM; in series [2] it was 30 nM. In series [3], this compound yielded a Selectivity of 100.

Regarding `OC(Cc1c[nH]c2ccc(-n3cnnc3)cc12)CN1CCN(Cc2ccccc2)CC1` (stereo unspecified), the IC50 was determined as 360 nM in series [1] and 1.8 nM in series [2]. Besides, the Selectivity in series [3] came out at 200.

In series [4], `CN(Cc1ccccc1)C1CCN(CC(F)Cc2c[nH]c3ccc(-n4cnnc4)cc23)CC1` (stereo unspecified) had an EC50 of 10300 nM. Further, in [5], the Efficacy came out at 59%. The compound also showed an IC50 in series [1] of 1200 nM. In addition, the Selectivity in series [3] stood at 22. In addition, the pKa in series [6] was determined as 8.5. Also, the Plasma concentration with Rattus norvegicus [7] turned out to be 217 ng/mL; in the series with Rattus norvegicus [8], 2 ng/mL; with Rattus norvegicus [9], 10 ng/mL; in the series with Rattus norvegicus [10], 57 ng/mL.

Take `CN(Cc1ccccc1C(F)(F)F)[C@H]1CCN(CCCc2c[nH]c3ccc(-n4cnnc4)cc23)C[C@H]1F`: the figures for the IC50 in series [1] and in [2] were 220 nM and 9.3 nM, respectively. This compound returned a Selectivity in series [3] of 24. For the same compound, the pKa in series [6] amounted to 7.7.

For `Fc1cccc(CCN2CCN(CC(F)Cc3c[nH]c4ccc(-n5cnnc5)cc34)CC2)c1` (stereo in doubt; 28) [listing 1 of 2 here], the IC50 in series [1] worked out at 1000 nM; in series [2] it was 5.1 nM.

Consider `Fc1cccc(CCN2CCN(CC(F)Cc3c[nH]c4ccc(-n5cnnc5)cc34)CC2)c1` (stereo in doubt; 25) [listing 1 of 2 here], for which the EC50 in [4] is 810 nM; in series [11] it was 3.8 nM. Besides, the IC50 in series [1] is 1200 nM; in series [2], 3.5 nM.

`F[C@@H]1CN(CCCc2c[nH]c3ccc(-n4cnnc4)cc23)CC[C@@H]1NCc1ccccc1C(F)(F)F`: the IC50 was found to be 300 nM in series [1] and 13 nM in series [2]. This compound yielded a Selectivity in series [3] of 23.

Take `CN(Cc1ccccc1)C1CCN(CC(F)(F)Cc2c[nH]c3ccc(-n4cnnc4)cc23)CC1`: the IC50 in series [1] was found to be 2100 nM; in series [2] it was 35 nM. In [3], this compound returned a Selectivity of 60.

On to `FC(F)(Cc1c[nH]c2ccc(-n3cnnc3)cc12)CN1CCC(Cc2ccccc2)CC1`, for which the IC50 is 1300 nM in series [1] and 78 nM in [2]. The same compound displayed a Selectivity in series [3] of 17. Also, in series [6], the pKa stood at 6.7.

For `FC(F)(Cc1c[nH]c2ccc(-n3cnnc3)cc12)CN1CCC(COc2ccccc2)CC1`, the IC50 was 7200 nM in [1] and 280 nM in series [2]. Also, the Selectivity in [3] stood at 26.

On to `FC(F)(Cc1c[nH]c2ccc(-n3cnnc3)cc12)CN1CCC(CCc2ccccc2)CC1`, for which the IC50 was found to be 5800 nM in [1] and 56 nM in series [2]. In series [3], this compound came in with a Selectivity of 104.

On to `CN(Cc1ccccc1C(F)(F)F)[C@H]1CCN(CCCc2c[nH]c3ccc(-n4cnnc4)cc23)C[C@@H]1F`, for which the IC50 in series [1] worked out at 220 nM; in [2], 13 nM. For the same compound, the Selectivity in [3] stood at 17. The same compound came in with a pKa in series [6] of 6.9.

As to `Fc1cccc(CC2(F)CCN(CCCc3c[nH]c4ccc(-n5cnnc5)cc34)CC2)c1`, the IC50 was 5.3 nM in [1] and 0.4 nM in series [2]. Also, in series [3], the Selectivity stood at 13.

For the compound `Fc1cccc(CCC2(F)CCN(CCCc3c[nH]c4ccc(-n5cnnc5)cc34)CC2)c1`, the EC50 was determined as 440 nM in series [4] and 5 nM in [11]. Also, in series [5], the Efficacy was found to be 88%. Also, the IC50 in series [1] was 22 nM; in [2], 0.7 nM. Moreover, the Selectivity in [3] was found to be 31.

Consider `Fc1cccc(CCN2CCN(CC(F)Cc3c[nH]c4ccc(-n5cnnc5)cc34)CC2)c1` (stereo in doubt; 28) [listing 2 of 2 here], for which, in [3], the Selectivity turned out to be 196.

For the compound `CN(Cc1ccccc1)[C@H]1CCN(CCCc2c[nH]c3ccc(-n4cnnc4)cc23)C[C@@H]1F`, the IC50 was determined as 13 nM in series [1] and 2.1 nM in [2]. Further, the Selectivity in series [3] was determined as 6.

Consider `Fc1ccccc1CCN1CCN(CC(F)Cc2c[nH]c3ccc(-n4cnnc4)cc23)CC1` (stereo unspecified), for which the half-inhibitory concentration (IC50) stood at 520 nM in [1] and 4.7 nM in series [2]. The compound further showed a Selectivity in series [3] of 111.

Consider `Fc1ccccc1CCC1(F)CCN(CCCc2c[nH]c3ccc(-n4cnnc4)cc23)CC1`, for which the IC50 in series [1] was 16 nM; in [2], 0.8 nM. In series [3], this compound registered a Selectivity of 20.

As for `FC(Cc1c[nH]c2ccc(-n3cnnc3)cc12)CN1CCN(CCc2ccccc2)CC1` (stereo unspecified), the figures for the IC50 in series [1] and in [2] were 930 nM and 6.8 nM, respectively. In [3], this compound displayed a Selectivity of 137.

Take `F[C@H]1CN(CCCc2c[nH]c3ccc(-n4cnnc4)cc23)CC[C@@H]1NCc1ccccc1C(F)(F)F`: the IC50 turned out to be 170 nM in series [1] and 5 nM in [2]. This compound also showed a Selectivity in [3] of 34.

Regarding `Fc1ccc(CCN2CCN(CC(F)Cc3c[nH]c4ccc(-n5cnnc5)cc34)CC2)cc1` (stereo unspecified), the IC50 is 540 nM in series [1] and 5.5 nM in series [2]. This compound returned a Selectivity in series [3] of 98.

`Fc1ccc(CCC2(F)CCN(CCCc3c[nH]c4ccc(-n5cnnc5)cc34)CC2)cc1`: the IC50 in series [1] came to 25 nM; in series [2], 1 nM. The compound also displayed a Selectivity in series [3] of 25.

Consider `CN(Cc1ccccc1)[C@H]1CCN(CCCc2c[nH]c3ccc(-n4cnnc4)cc23)C[C@H]1F`, for which the results for the IC50 in series [1] and in [2] were 220 nM and 12 nM, respectively. Also, the Selectivity in series [3] was 18. In [6], this compound yielded a pKa of 8. The Plasma concentration in the series with Rattus norvegicus [7] worked out at 136 ng/mL; with Rattus norvegicus [8], 2 ng/mL; in the series on Rattus norvegicus [9], 3 ng/mL; in the series with Rattus norvegicus [10], 216 ng/mL.

Regarding `Fc1ccccc1CC1(F)CCN(CCCc2c[nH]c3ccc(-n4cnnc4)cc23)CC1`, the IC50 in [1] worked out at 3.1 nM; in series [2], 0.1 nM.

Take `Fc1cccc(CCN2CCN(CC(F)Cc3c[nH]c4ccc(-n5cnnc5)cc34)CC2)c1` (stereo in doubt; 25) [listing 2 of 2 here]: the Efficacy in [5] came to 25%. In series [3], the Selectivity was determined as 343.

For `FC1(Cc2ccccc2)CCN(CCCc2c[nH]c3ccc(-n4cnnc4)cc23)CC1`, the EC50 in series [4] was 66 nM; in [11], 0.4 nM. The Efficacy in series [5] came to 67%. Moreover, the IC50 in series [1] amounted to 15 nM; in series [2], 0.9 nM. This compound registered a Selectivity in [3] of 17. This compound also registered a pKa in series [6] of 8.8. Moreover, the Plasma concentration in the series with Rattus norvegicus [7] worked out at 273 ng/mL; in the series on Rattus norvegicus [8], 52 ng/mL; with Rattus norvegicus [9], 35 ng/mL; with Rattus norvegicus [10], 570 ng/mL.

Turning to `Fc1cccc(CCN2CCN(C[C@@H](F)Cc3c[nH]c4ccc(-n5cnnc5)cc34)CC2)c1`, the IC50 is 680 nM in series [1] and 5.8 nM in [2]. The Selectivity in series [3] came to 117.

On to `CC(CN1CCN(CC(F)(F)Cc2c[nH]c3ccc(-n4cnnc4)cc23)CC1)c1ccc(F)cc1` (stereo unspecified), for which the IC50 in series [1] was determined as 1000 nM; in series [2] it was 1.8 nM. In addition, the Selectivity in series [3] was found to be 556.

`CC(CN1CCN(CC(F)Cc2c[nH]c3ccc(-n4cnnc4)cc23)CC1)c1ccccc1F` (stereo unspecified): the IC50 in series [1] stood at 380 nM; in series [2] it was 1 nM. The compound also yielded a Selectivity in series [3] of 380.
